# CHRM4 PAM: positive allosteric modulators of human muscarinic M4 receptor. 360,000 compounds, 0.4% hits. AID 624126. P08173. CHO-K1 hM4/Gqi5, Fluo-8 calcium fluorescence, ACh EC20; 0% = ACh EC20, 100% = maximal ACh. activation, % at 3 µM;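 active means activation above its plate's cutoff, the mean activation of sample wells plus 3 SD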
# Target sequence (P08173 whole entry, looked up): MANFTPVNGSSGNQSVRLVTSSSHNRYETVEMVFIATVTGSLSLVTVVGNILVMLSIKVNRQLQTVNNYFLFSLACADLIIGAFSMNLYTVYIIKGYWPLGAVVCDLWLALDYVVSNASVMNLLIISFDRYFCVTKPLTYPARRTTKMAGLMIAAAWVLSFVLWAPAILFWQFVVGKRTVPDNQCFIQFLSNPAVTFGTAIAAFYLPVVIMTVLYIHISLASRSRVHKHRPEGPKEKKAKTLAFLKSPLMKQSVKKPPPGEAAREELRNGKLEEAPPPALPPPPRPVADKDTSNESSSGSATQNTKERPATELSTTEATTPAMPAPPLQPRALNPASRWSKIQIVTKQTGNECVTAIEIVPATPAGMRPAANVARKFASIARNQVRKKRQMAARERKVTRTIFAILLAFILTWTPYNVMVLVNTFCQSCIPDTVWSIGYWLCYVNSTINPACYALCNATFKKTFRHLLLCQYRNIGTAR
# CHRM4 antagonist: antagonists of human muscarinic M4 receptor (CHRM4); P08173; CHO-hM4 cells, ACh EC80, Fluo-8 calcium fluorescence; inhibition, % at 3 µM; 360,000 compounds, 0.73% hits; AID 624125;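 active means inhibition above its plate's cutoff, the mean inhibition of sample wells plus 3 SD, cut at about 27% in these data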;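 further: 0% = acetylcholine EC80 with DMSO and 100% = DMSO without agonist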
# CHRM5 agonist: CHRM5 agonism in calcium assay | P08912 | CHO-K1 hM5 cells, Fluo-8 calcium fluorescence; 0% DMSO wells, 100% maximal acetylcholine response | activation, % at 3 µM | 360,000 compounds, 0.19% hits | AID 624037;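 active means activation above the run's mean over test compounds plus 3 SD, cut at about 23% in these data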;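 further: signal is peak over basal fluorescence ratio across the kinetic read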
# CHRM5 antagonist: CHRM5 antagonism in calcium assay | CHO-hM5 cells, Fluo-8 calcium fluorescence, ACh EC80 | P08912 | 360,000 compounds, 0.59% hits | inhibition, % at 3 µM | AID 624040;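 active means inhibition above a per-plate cutoff, the mean of that plate's test compounds plus 3 SD, cut at about 27% in these data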;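 further: 0% = acetylcholine EC80 with DMSO and 100% = DMSO without agonist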
# M5 PAM: CHRM5 positive allosteric modulation; 360,000 compounds, 0.3% hits; activation, % at 3 µM; P08912; CHO-K1 hM5, Fluo-8 calcium, ACh EC20 PAM; 0% = ACh EC20, 100% = ACh EC100;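 active means activation above the run cutoff, the mean activation of all test compounds plus 3 SD, cut at about 18% in these data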
#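 Test system: CHO-K1 hM5 cells / Doses: single-point, 3 µM nominal / Times: Post-acetylcholine fluorescence recording 140 s / Technique: Fluo-8 calcium fluorescence / Measure: Max/basal fluorescence ratio as % of EC20–EC100 ACh window / Benchmarks: low control EC20 acetylcholine (0%), high control EC100 acetylcholine (100%) / Replicates: one well per compound, no replicates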
# CHRM4 agonist: CHRM4 agonism in calcium assay; activation, % at 3 µM; P08173; CHO-K1 hM4/Gqi5, Fluo-8 calcium fluorescence; vehicle 0%, full acetylcholine response 100%; AID 624127; 360,000 compounds, 0.14% hits;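 active means activation above the run mean over all test wells plus 3 SD, cut at about 32% in these data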;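 further: peak over basal fluorescence ratio per well then scaled between controls; 0% = DMSO wells and 100% = acetylcholine at EC100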
# * = called active by the depositor. Most compounds without a hit are left out; they make up all but 1.8% or so of the library.
SMILES,CHRM4 PAM,CHRM4 antagonist,CHRM5 agonist,CHRM5 antagonist,M5 PAM,CHRM4 agonist
C[C@@H]1CNC(=O)c2c(C(=O)NC3CCN(C(=O)OC(C)(C)C)CC3)ncn21,2,-12,4,-10,9,0
COC(=O)c1cccc(NC(=O)CSc2nc(O)c(-c3ccccc3)c(=O)[nH]2)c1,24*,-5,0,0,11,1
CCN(CC)CCOC(=O)C1c2ccccc2Oc2ccccc21,-33,98*,-7,100*,-16,1
Nc1nnn(CC(=O)N/N=C/c2cccc3ccccc23)n1,3,5,9,24,18*,1
CCN(CC)C(=O)N1c2ccccc2Sc2ccccc21,-4,2,-9,9,-6,-2
CCOCCCNC(=O)C(c1ccc(C)cc1)N(Cc1ccc2c(c1)OCO2)C(=O)CNC(C)=O (stereo not drawn),24*,-2,2,2,4,2
C[C@H]1COc2cccc(N3CCSCC3)c2S(=O)(=O)N1,11,-14,2,-1,-1,1
COc1cccc2cc(C(=O)NCc3ccccn3)c(=O)oc12,22*,-1,-2,-2,1,2
Cc1cc(C)c2sc(NC(=O)C3=COCCO3)nc2c1,22*,-9,-1,2,0,3
Cc1ccc(S(=O)(=O)Nc2cccc3cccnc23)cc1,-5,32*,-3,18,-5,3
Cc1cc(C)n2ncc(C(=O)NCc3ccccc3)c2n1,4,-5,0,20,31*,1
COC(=O)[C@@]12C[C@@H](CC(=O)N3CCSCC3)C(=O)N(CCc3ccc(OC)c(OC)c3)C1=CCC(C)(C)C2,4,-14,4,-2,1,6
CN1CCC(=C2c3ccccc3Sc3ccccc32)CC1,-18,99*,0,99*,-19,10
O=C(NCc1ccc2c(c1)OCO2)C(=O)NCC1OCCCN1S(=O)(=O)c1ccccc1 (stereo not drawn),4,-15,1,-2,0,4
O=C(c1cccc(Cl)c1)N1CCCC(C(=O)N2CCN(c3ccccc3)CC2)C1 (stereo not drawn),-3,-11,-4,0,1,3
CCn1c(/N=C/c2ccccc2O)nc2ccccc21,5,-13,-4,6,12,0
O=C1c2cccc3c(N4CCCCC4)ccc(c23)C(=O)N1c1ccc(O)cc1,1,4,21,18,-9,11
COc1ccccc1CNC(=O)C1CC(c2ccccc2[N+](=O)[O-])=NO1 (stereo not drawn),14,-6,0,-6,21*,1
C[C@@H]1COc2cc(N(C)CCO)ccc2S(=O)(=O)N1,18,-5,2,-2,5,2
Cc1ccc2nc(-c3ccc(N)cc3)sc2c1,13*,2,2,-2,6,1
CC[C@]12c3[nH]c4ccc(OC)cc4c3CCN1C(=O)C(CC(=O)NCc1ccco1)C[C@@H]2C(=O)N1CCN(C(=O)c2ccco2)CC1 (stereo partly drawn),5,-6,0,-9,6,1
COc1cc(CNCc2ccccn2)ccc1OCc1ccc(Cl)cc1Cl,-21,33*,-2,11,-6,23
COc1ccc(Cc2nnc(SCC(=O)Nc3ccc(C)cc3)n(N)c2=O)cc1,5,-12,-10,101*,-33,4
C[C@H](NC(=O)c1nc[nH]c1C(=O)N[C@@H](Cc1ccccc1)C(=O)OC(C)(C)C)C(=O)OCc1ccccc1,-6,-5,-6,8,-4,1
CC(CNC(=O)c1cc(COc2ccc3ncccc3c2)on1)c1ccccc1 (stereo not drawn),-11,6,6,30*,-18,25
SMILES,CHRM4 PAM,CHRM4 antagonist,CHRM5 agonist,CHRM5 antagonist,M5 PAM,CHRM4 agonist
CCc1ccccc1NC(=O)c1onc(C)c1Cl,-16,55*,-1,7,-9,0
CC(C)N(C(=O)CN(C#N)c1nc(N(C)C)nc(N(C)C)n1)c1ccccc1,42*,-1,2,-2,3,0
CC(C)C[C@H]1CN(CCCC[C@H]2CNC(=O)C(=O)N2CCc2ccccc2)C(=O)C(=O)N1CCC1CCCCC1,-4,2,2,5,-3,1
Cc1ccc(C(=O)NC(=S)NNC(=O)c2ccccc2O)cc1,3,-2,1,8,-3,0
O=C(NNC(=O)c1ccc(Oc2ccc(C3SCCS3)cc2)o1)c1ccc(Cl)cc1,-34,27*,2,17,-23,18
CC(=O)C1=C(C)NC(SCC(=O)c2ccc(Cl)c(Cl)c2)=C(C#N)C1c1ccco1 (stereo not drawn),14,-7,1,-4,-3,8
COc1ccc(NC(=O)Nc2ccc(F)c(Cl)c2)cc1,-6,5,4,35*,-17,16
COc1ccccc1CC(=O)NNS(=O)(=O)c1ccccc1[N+](=O)[O-],-1,2,-3,3,-12,0
CC(C)c1ccc(OCC(=O)NC(=S)Nc2ccc3c4c(cccc24)CC3)cc1,5,30*,2,-3,9,2
Cc1ccc(-n2cccc2/C=C2/C(=N)N3C(=NC2=O)SN=C3S(C)(=O)=O)cc1Cl,16,31*,2,28*,19*,2
C(=C\c1ccccc1)/CN1CCN(C(c2cccs2)c2nnnn2-c2ccc3c(c2)OCCO3)CC1 (stereo not drawn),-16,29*,-7,70*,-23,4
CCOc1cccc(-c2c(C(=O)N/N=C/c3ccc(Br)cc3)nnn2-c2nonc2N)c1,15,-1,18,1,18*,9
Cn1nnnc1SCCNCc1cc(Cl)ccc1OCc1ccccc1,-15,-1,-1,14,-17,12
Cc1oc2c(CN3CCOCC3)c(O)ccc2c(=O)c1-c1ccc(Br)cc1,-20,38*,-4,-1,-2,0
COc1ccc(C2=Nn3c(nnc3-c3ccccc3F)SC2)cc1OC1CCCC1,-9,29*,-10,12,-32,6
CC(=O)Nc1cccc(C(=O)OCC(=O)N2CCN(C(=O)COC(=O)c3cccc(NC(C)=O)c3)CC2)c1,19,-7,3,8,-8,0
CC(C)C(=O)Nc1cccc(-c2nc3ncccc3o2)c1,1,8,-1,9,-6,3
COc1cccc(N=Cc2c(O)c3ccccc3oc2=O)c1,-2,3,6,-6,1,2
